Source: PubChem (several laboratories)
Cl transport mod: modulates chloride dependent transport by human KCC2; KCC2 cells, thallium flux FluoZin-2 fluorescence; B-score of Tl+ flux slope (higher = more flux/activation; lower = inhibition) at 10 µM; 190,000 compounds, 2.2% hits; AID 1456;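 active = thallium flux slope and its plate-corrected score both differing from the plate sample mean at a set confidence after two filtering rounds, in either direction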;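 also: slope of fluorescence scaled to starting intensity during 10 to 20 s after thallium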
RGS4 inh: human RGS4 inhibition | P49798 | HEK293 M3R/RGS4 inducible, Fluo-4 calcium flux; hits give high values; triggered by carbachol at its EC20 | B-score at 10 µM | 310,000 compounds, 0.45% hits | AID 463165;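 active = B-score, a plate-corrected calcium signal, over three deviations above library mean, with baseline fluorescence within five deviations of library mean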;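 also: RGS4 expression induced by doxycycline in cells with stable M3 receptor; B-score is computed from the integrated fluorescence ratio over baseline after carbachol; higher B-score means a larger calcium signal and so more RGS4 inhibition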
Target sequence (P49798 whole entry, looked up): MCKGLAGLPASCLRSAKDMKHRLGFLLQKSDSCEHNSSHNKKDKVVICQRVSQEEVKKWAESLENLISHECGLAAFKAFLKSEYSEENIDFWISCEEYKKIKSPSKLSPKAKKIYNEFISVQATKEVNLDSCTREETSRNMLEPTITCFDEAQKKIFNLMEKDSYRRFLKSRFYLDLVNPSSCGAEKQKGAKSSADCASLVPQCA
MrgX1 antagonist: human MrgX1 receptor antagonism, primary screen; B-score at 10 µM; 310,000 compounds, 1.3% hits; MRGX1-HEK293 calcium flux, Fluo-4, BAM8-22 antagonism; hits give low values;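 active = calcium-response B-score plate-corrected more than 3 library SD below zero, starting fluorescence within 5 deviations, no agonist response on first addition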;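 also: peak minus trough fluorescence over baseline after final BAM8-22 challenge near maximal dose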
Target sequence (Q96LB2 whole entry, looked up): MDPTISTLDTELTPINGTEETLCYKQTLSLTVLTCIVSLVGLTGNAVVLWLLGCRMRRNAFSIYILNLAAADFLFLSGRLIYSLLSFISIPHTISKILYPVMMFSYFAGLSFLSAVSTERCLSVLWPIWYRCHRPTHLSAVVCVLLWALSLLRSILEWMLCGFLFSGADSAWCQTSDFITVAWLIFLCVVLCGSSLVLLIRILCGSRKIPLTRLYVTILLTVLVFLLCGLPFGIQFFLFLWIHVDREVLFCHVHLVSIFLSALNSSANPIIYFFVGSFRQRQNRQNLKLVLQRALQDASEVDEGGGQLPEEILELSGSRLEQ
MrgX1 PAM: allosterically activates human MrgX1 receptor signaling; Q96LB2; MrgX1-HEK293, Fluo-4 calcium flux, FDSS; hits give high values; B-score at 10 µM; 310,000 compounds, 0.63% hits; AID 588675;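 active = plate-corrected calcium response at least 3 library SD above typical, normal starting fluorescence, not activating the receptor alone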;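 also: compound read alongside a low EC10 to EC30 dose of BAM8-22 agonist; peak minus trough fluorescence over baseline measured at the second addition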
MrgX1 agonist: activates human MrgX1 receptor signaling. Q96LB2. MrgX1-HEK293 cells, Fluo-4 calcium fluorescence, agonist mode; hits give high values. B-score at 10 µM. 310,000 compounds, 0.44% hits;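 active = calcium response B-score plate-corrected fluorescence ratio at least 3 library SD, with starting fluorescence B-score inside 5 SD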
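Material: MrgX1-expressing HEK293 cells; input: 15,000 cells per well; doses: test compound given as first of three sequential additions; schedule: overnight plating before 1 h dye loading; technique: Fluo-4 NW calcium-flux fluorescence, kinetic read; evaluation: baseline-normalised fluorescence change ratio, B-scored; control set: plate-wise positive and negative controls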
RGS4 act: potentiators or activators of RGS4 | HEK293 M3R/inducible RGS4, carbachol calcium flux Fluo4; hits give low values | B-score at 10 µM | 310,000 compounds, 0.92% hits | AID 463111;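 active = B-score of the integrated calcium signal more than 4 SD below the library mean, with starting fluorescence not abnormally high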;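 also: negative B-score means reduced calcium response which marks RGS4 activation or potentiation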
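Detection: kinetic calcium fluorescence imaging with Fluo4-AM dye, 2 µM / Material: HEK293 cells with stable M3R and inducible RGS4 / Schedule: recording 10 s baseline at 1 Hz, 100 s post-agonist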
MrgX1 ant reconf: confirmation of human MrgX1 receptor antagonists; shares compounds with MrgX1 antagonist; MrgX1-HEK293, BAM8-22 calcium flux, Fluo-4; hits give low values; remaining BAM8-22 calcium response % of control (hits give low values), % at 10 µM; 2,300 compounds, 19% hits; AID 602420;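 active = remaining agonist calcium response no higher than 100% minus 3 SD of agonist-only control wells, with starting fluorescence near control levels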;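 also: agonist BAM8-22 given at a near maximal EC90 to ECmax level; peak minus minimum fluorescence divided by baseline after agonist addition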
HEK293 Ca flux: MrgX1 antagonist counter-screen hit in parental HEK293 cells; shares compounds with MrgX1 antagonist; Fluo-4 calcium fluorescence, FDSS; fluorescence ratio F(max-min)/F0 at 10 µM; 4,000 compounds, 2% hits; AID 624111;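 active = duplicate-averaged calcium fluorescence ratio at least three times the standard deviation of buffer wells, a nonspecific response in parental cells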
HEK293 Ca counter: MrgX1 allosteric activator counter-screen hit in parental HEK293 cells; shares compounds with MrgX1 antagonist; parental HEK293 calcium flux, Fluo-4 fluorescence ratio; hits give high values; fluorescence ratio F(max-min)/F0 at 10 µM; 4,000 compounds, 0.4% hits;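 active = calcium fluorescence ratio, averaged over duplicates, at least 3 SD of the buffer-well ratio, meaning a nonspecific response in receptor-free cells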;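 also: untransfected parental HEK293 lacking MrgX1 used as counterscreen for MrgX1 allosteric activators; fluorescence change taken during the second addition on a kinetic imager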
HEK293 Ca cntr2: MrgX1 activator counter-screen hit in parental HEK293 cells; shares compounds with MrgX1 antagonist; Fluo-4 calcium fluorescence (FDSS); hits give high values; fluorescence ratio F(max-min)/F0 at 10 µM; 4,000 compounds, 8.7% hits; AID 624115;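 active = calcium fluorescence ratio at least three times the spread of buffer wells, meaning a non-specific response in parental cells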
* hit, by the source's call; i = inactive; · = no result shown. The list is not random: actives were taken first. Their share in the collection is about 4.7%.

SMILES	Cl transport mod	RGS4 inh	MrgX1 antagonist	MrgX1 PAM	MrgX1 agonist	RGS4 act	MrgX1 ant reconf	HEK293 Ca flux	HEK293 Ca counter	HEK293 Ca cntr2
Cn1cccc1/C=C1\SC(=Nc2ccccc2)NC1=O	2.12	i	i	i	i	i	·	·	·	·
CC1CCCN(C(=O)C2c3ccccc3C(=O)N3CCc4ccccc4C23)C1 (centres undefined)	-0.957	i	-5.54*	i	i	i	i	i	i	i
O=C(NC(=S)NCCN1CCOCC1)c1ccc(Cl)cc1Cl	-0.205	i	i	i	i	i	·	·	·	·
CCOC(=O)N1CCN(C(=O)C2CCC(=O)N(CCCc3ccccc3)C2)CC1 (centres undefined)	·	i	i	i	i	i	·	·	·	·
Cc1ccc(NC(=O)CCNS(=O)(=O)c2cc(Br)cnc2N)c(Cl)c1	-0.362	i	-5.51*	i	i	i	i	i	i	i
Cc1c(C=O)c(C=O)c(C)n1Cc1ccccc1	·	i	i	i	i	i	·	·	·	·
S=c1[nH]nc(-c2ccccc2)o1	-0.26	i	i	i	i	i	·	·	·	·
CN1CCN(S(=O)(=O)c2cccc(C(=O)Nc3sc4c(c3-c3nc5ccccc5[nH]3)CCCC4)c2)CC1	0.471	i	-5.5*	i	i	i	54.6%*	i	i	i
CCOc1ccc(S(=O)(=O)N2CCC(C(=O)NC3CCCC3)CC2)cc1	·	i	i	i	i	i	·	·	·	·
CCOC(=O)Cc1csc(NC(=O)c2sc3nc4cc(C)ccc4cc3c2N)n1	0.581	i	-6.4*	i	i	i	i	i	i	i
CSC1=NCCN1C(=O)c1c(-c2ccccc2Cl)noc1C	-0.269	i	-6.87*	i	i	i	i	i	i	i
Cc1cc2nc3n(c2cc1C)CC1CC(C(=O)NCc2cccc(C(F)(F)F)c2)N(C)C31 (centres undefined)	0.246	i	-5.49*	i	i	i	i	i	i	i
CC(C)N(Cc1ccccc1)C(=O)C1CCN(c2ncnc3c2nc2n3CCCCC2)CC1	·	i	-4.76*	i	i	i	i	i	i	56.8*
Cc1cccc(NC(=O)CCN2CCN(C/C=C/c3ccccc3)CC2)c1	-2.7	i	-6.08*	i	i	i	i	i	i	i
Cc1cc(C)cc(NC(=O)COC(=O)CCCNC(=O)c2ccc(Cl)cc2)c1	-0.646	i	-9.69*	i	i	i	76.6%*	i	i	i
FC(F)C(F)(F)c1cc(-c2ccc(Cl)cc2)n[nH]1	-0.128	i	-6.71*	i	i	i	i	i	i	i
COc1cccc(Nc2c(Nc3cccc(OC)c3)c(=O)c2=O)c1	·	i	i	i	i	i	·	·	·	·
O=C(O)c1ccc(OCCN2CCCC2=O)cc1	·	i	i	i	i	i	·	·	·	·
COc1ccc(OC)c2sc(NC(=O)CCSc3ccccc3)nc12	·	i	-8.84*	i	i	i	i	i	i	i
Cc1ccc(NC(=O)CN(C)C(=O)COC(=O)CNS(=O)(=O)c2ccc(F)c(F)c2F)cc1	·	i	i	i	i	i	·	·	·	·
Cc1ccc(S(=O)(=O)N(C)C)cc1NC(=O)COC(=O)COc1ccc2c(c1)CCC2	·	i	i	i	i	i	·	·	·	·
CNC(=S)N/N=C/c1ccccc1Cl	2.13	i	i	i	i	i	·	·	·	·
COc1cccc(-c2nc(CS(=O)(=O)CC(=O)Nc3cc(OC)ccc3OC)c(C)o2)c1	·	i	i	i	i	i	·	·	·	·
COc1ccc(C2NN=C(c3ccc(C)cc3)S2)cc1OC (centres undefined)	·	i	i	i	i	i	·	·	·	·
CC1(C)Cc2nc(N3CCOCC3)c(C#N)cc2CO1	0.0109	i	-6.13*	i	i	i	i	i	i	i
SMILES	Cl transport mod	RGS4 inh	MrgX1 antagonist	MrgX1 PAM	MrgX1 agonist	RGS4 act	MrgX1 ant reconf	HEK293 Ca flux	HEK293 Ca counter	HEK293 Ca cntr2
COc1ccc(-c2csc(Nc3ccccn3)n2)cc1OC	·	i	i	i	i	i	·	·	·	·
c1ccc(C2Nc3cccc4cccc(c34)N2)cc1	·	i	i	i	i	i	·	·	·	·
CCOC(=O)c1c(C)[nH]c2cc(Br)c(O)cc12	-0.00803	i	-7.4*	i	i	i	72.5%*	i	i	i
CC(=O)N1CCN(c2nc(-c3cccs3)nc3ccccc23)CC1	-2.62	i	-4.67*	i	i	i	i	i	i	i
N#Cc1c(C(F)(F)F)cc(-c2ccco2)nc1SCc1ccccn1	-0.317	i	-4.65*	i	i	i	i	i	i	i
CCN1C(=O)/C(=C/c2cccs2)SC1=Nc1ccc(OC)cc1	1.55	i	i	i	i	i	·	·	·	·
COc1ccc(/C=N/NS(=O)(=O)c2ccc(F)cc2)cc1COc1cc(F)ccc1[N+](=O)[O-]	-0.319	i	i	i	i	i	·	·	·	·
CCN(C(=O)COC(=O)c1cccc(S(=O)(=O)N2CCOCC2)c1)C1CCS(=O)(=O)C1 (centres undefined)	·	i	i	i	i	i	·	·	·	·
CC1=CC(C)(C)N(C(=O)CN2C(=O)c3ccccc3C2=O)c2ccc(C)cc21	·	i	i	i	i	i	·	·	·	·
COc1ccc(C(=O)CSc2nc(C(C)(C)C)nc3ccccc23)cc1	0.801	i	i	i	i	i	·	·	·	·
O=C(NCC(c1ccco1)N1CCOCC1)c1ccc(F)c(F)c1 (centres undefined)	·	i	i	i	i	i	·	·	·	·
O=C(NCc1ccccc1Cl)c1cc(=O)[nH]c2ccccc12	·	i	i	i	i	i	·	·	·	·
